# Screening data: PubChem BioAssay, Broad Institute
# KDM4C inh = KDM4C (human) demethylase inhibition; inhibition, % at 12.5 µM; 96,000 tested, 0.15% active; GST-KDM4C 2-372, H3K9me3 peptide, LANCE TR-FRET; AID 720574; Q9H3R0;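 active = mean replicate inhibition above about 25%, with at least 55% of replicates also reaching it, limit read from the data, passing the limit was not always enough; inconclusive = only one of those two conditions met; inactive = neither condition met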
# Target sequence (Q9H3R0 2-372 limits assumed): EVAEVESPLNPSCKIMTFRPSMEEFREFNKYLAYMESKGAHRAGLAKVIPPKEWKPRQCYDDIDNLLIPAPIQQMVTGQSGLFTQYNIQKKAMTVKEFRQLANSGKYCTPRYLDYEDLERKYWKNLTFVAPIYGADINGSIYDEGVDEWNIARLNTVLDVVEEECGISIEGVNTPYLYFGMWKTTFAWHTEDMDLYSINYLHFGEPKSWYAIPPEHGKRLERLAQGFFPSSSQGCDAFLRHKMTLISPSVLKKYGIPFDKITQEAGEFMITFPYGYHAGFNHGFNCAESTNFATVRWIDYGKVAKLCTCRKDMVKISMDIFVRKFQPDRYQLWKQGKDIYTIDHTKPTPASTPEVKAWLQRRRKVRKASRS
#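 System: N-terminal GST-fused human GASC-1 (KDM4C) fragment, residues 2-372 / Amount: 10 nM GST-KDM4C in enzyme reaction / Also added: H3K9me3 peptide with Fe(II)/2OG / Times: 30 min demethylation and 1 h detection at room temperature / Signal: LANCE TR-FRET / Read-out basis: Fall in 671/618 emission ratio as inhibition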
# T cruzi growth-1 = T. cruzi proliferation inhibition; T. cruzi beta-gal in NIH3T3, GalScreen luminescence, 90 h; inhibition, % at 8.34 µM; 77,000 tested, 5.9% active;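 active = mean inhibition above about 93%, with at least 55% of replicates each passing it, limit read from the data, passing the limit was not always enough; inconclusive = only one of those two conditions holds; inactive = neither condition holds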
# IDH1 mut inh = IDH1 R132H (human) inhibition; O75874; IDH1 R132H reductase, diaphorase/resazurin fluorescence, 60 min; inhibition, % at 10 µM; 70,000 tested, 0.18% active; in the data active = inhibition above about 34%; inconclusive = no clear call, values can overlap the other calls; inactive = below about 11%
# Pf Dd2 growth = P. falciparum Dd2 growth inhibition. SYBR Green, 72 h; hits give low values. activity change, % at 10 µM. 94,000 tested, 2.3% active; in the data active = activity change below about -80%; inconclusive = no clear call, values can overlap the other calls
# T cruzi growth-2 = blocks T. cruzi growth in NIH3T3 host cells; shares compounds with T cruzi growth-1; AID 651739; 5,600 tested, 72% active; T. cruzi beta-gal in NIH3T3, GalScreen luminescence, 90 h; inhibition, % at 8.35 µM;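 active = mean replicate inhibition above about 95% and at least 55% of replicates individually reaching it, limit read from the data; inconclusive = only one of the two criteria is met; inactive = neither criterion is met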
# T cruzi growth-3 = blocks T. cruzi growth in NIH3T3 host cells; shares compounds with T cruzi growth-1; T. cruzi beta-gal in NIH3T3, GalScreen luminescence, 90 h; inhibition, % at 2.09 µM; 5,600 tested, 21% active; AID 651740;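 active = mean inhibition above about 95%, with at least 55% of replicates also reaching it, limit read from the data; inconclusive = meets just one of the two conditions; inactive = meets neither condition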
# 3T3 cytotox = cytotoxicity in mouse NIH/3T3 fibroblasts; AID 651742; cytotoxicity (signal decrease), % at 8.35 µM; shares compounds with T cruzi growth-1; NIH/3T3 viability, CellTiter-Glo ATP luminescence, 90 h; 5,600 tested, 14% active;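 active = mean signal decrease across replicates above about 35% based on untreated-well scatter, with enough replicates individually passing, limit read from the data; inconclusive = no rule stated though some were filed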
# NIH3T3 tox 2 = kills mouse NIH/3T3 fibroblasts; inhibition, % at 24.9 µM; 5,600 tested, 56% active; NIH/3T3 viability, CellTiter-Glo ATP luminescence, 90 h; shares compounds with T cruzi growth-1;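 active = mean loss of cell viability signal at or above a set limit, and enough replicates individually reaching it; inconclusive = meets only the mean limit or only the replicate share; inactive = meets neither condition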
# A number is an active result; . = inactive; ? = inconclusive; / = no result shown. Rows were chosen to be rich in hits. Some 5.9% of all compounds tested hit in one or more screens of this group.
SMILES,KDM4C inh,T cruzi growth-1,IDH1 mut inh,Pf Dd2 growth,T cruzi growth-2,T cruzi growth-3,3T3 cytotox,NIH3T3 tox 2
O=C(C[C@@H]1CC[C@H]2[C@@H](COC[C@H](O)CN2Cc2ccc(Oc3ccccc3)cc2)O1)Nc1nccs1,.,193,/,.,104,.,.,?
CCc1c(O)nc(SCC(=O)Nc2ccc(Cl)cc2Cl)n(-c2ccccc2)c1=O,/,/,.,/,/,/,/,/
CO[C@@H](CN(C)S(=O)(=O)c1cccc(Cl)c1)[C@H](C)CN([C@@H](C)CO)S(=O)(=O)c1ccc(Cl)cc1,.,103,.,.,?,.,?,76
O=C(COc1cccc(NC(=O)c2ccc([N+](=O)[O-])cc2)c1)c1ccc(Br)cc1,/,/,.,/,/,/,/,/
C[C@@H](O)C#Cc1ccc([C@@H]2[C@@H](CO)N3CCCCN(C(=O)c4cccc(F)c4)C[C@@H]23)cc1,.,.,/,.,/,/,/,/
COc1cccc(-c2ccc3c(c2)O[C@@H](CN(C)C(=O)C2CC2)[C@@H](C)CN([C@@H](C)CO)S3(=O)=O)c1,.,105,/,.,.,.,.,45
COc1cccc(NC(=O)CSc2nnc(-c3ccc(Cl)cc3)n2-c2ccc(F)cc2)c1,/,/,.,/,/,/,/,/
CO[C@@H]1CN(C)C(=O)c2cc(NS(=O)(=O)c3cccc(F)c3)ccc2OC[C@@H](C)N(Cc2cc(F)ccc2F)C[C@H]1C,.,?,.,.,103,?,.,.
CCCNC(=O)N(C)C[C@H]1Oc2cc(C#Cc3cccc(F)c3)ccc2S(=O)(=O)N([C@@H](C)CO)C[C@@H]1C,.,116.2,.,.,111.7,.,.,66.3
CO[C@@H](CN(C)S(=O)(=O)c1ccc(C)cc1)[C@@H](C)CN(Cc1ccccc1Cl)[C@H](C)CO,.,100,.,.,95,.,?,51
Cc1cc(NC(=O)/C=C\c2ccccc2)nc2c1c(=O)oc1ccccc12,/,/,.,/,/,/,/,/
CCC(Sc1nnnn1C)C(=O)Nc1cccc([N+](=O)[O-])c1 (configuration not stated),/,/,.,/,/,/,/,/
CCc1nc(SCC(=O)Nc2ccc(OC)cc2)c2c3c(sc2n1)COC(C)(C)C3,/,/,.,/,/,/,/,/
COc1cc(CCC(=O)N2CCC=CC2=O)cc(OC)c1OC,/,/,.,/,/,/,/,/
Cc1ccc(Cl)c(NC(=O)NCCN2CCN(c3ccccc3[N+](=O)[O-])CC2)c1,/,/,.,/,/,/,/,/
COc1ccc(NC(=O)N(C)C[C@H]2Oc3cc(-c4ccc(C)cc4)ccc3S(=O)(=O)N([C@@H](C)CO)C[C@@H]2C)cc1,.,126.2,.,.,107.2,.,.,37.1
Cc1ccccc1-c1ccc([C@@H]2[C@@H](CO)N3CCCCN(S(=O)(=O)c4ccc(F)cc4)C[C@@H]23)cc1,.,108,/,.,109,.,.,81
C[C@@H]1CN([C@H](C)CO)S(=O)(=O)c2ccc(-c3cccc(C#N)c3)cc2O[C@H]1CN(C)C,.,110.4,.,.,.,.,.,36.5
C[C@H]1CN([C@@H](C)CO)C(=O)c2cc(C#Cc3ccccc3F)cnc2O[C@@H]1CN(C)S(=O)(=O)c1ccccc1F,.,115,.,.,111,.,.,43
COc1ccc(CN2C[C@@H](C)[C@@H](OC)CN(C)C(=O)c3cc(NC(=O)c4nc5ccccc5s4)ccc3OC[C@@H]2C)cc1,.,/,.,.,/,/,/,/
O=C(C[C@@H]1CC[C@@H]2[C@H](COC[C@@H](O)CN2CCC(F)(F)F)O1)N1CCC(Cc2ccccc2)CC1,.,?,/,.,?,.,.,.
O=C(O)CN(c1ccc([N+](=O)[O-])cc1)S(=O)(=O)c1ccccc1,/,/,.,/,/,/,/,/
Cc1cccc(N2C(=O)CC(SCc3nc4ccccc4[nH]3)C2=O)c1 (configuration not stated),/,/,.,/,/,/,/,/
Cc1sc2ncnc(NCCOCCO)c2c1C,/,/,.,/,/,/,/,/
COCC(=O)N1CCCCN2[C@H](CO)[C@@H](c3ccc(-c4ccc(OC)cc4)cc3)[C@H]2C1,.,97,/,.,.,.,.,.
SMILES,KDM4C inh,T cruzi growth-1,IDH1 mut inh,Pf Dd2 growth,T cruzi growth-2,T cruzi growth-3,3T3 cytotox,NIH3T3 tox 2
CCCNC(=O)[C@@H]1[C@@H](CO)[C@@H]2Cn3c(ccc(C4=CCCC4)c3=O)[C@@H]2N1C(=O)c1cnccn1,.,97.4,/,.,.,.,.,.
OC[C@@H]1[C@@H](c2ccc(C#Cc3ccccc3)cc2)[C@@H]2CN(CC3CCOCC3)CCCCN12,.,?,/,.,105.1,.,52.0,105.3
CC(=O)c1cccc(N(CC(=O)Nc2c(C)cccc2C)S(C)(=O)=O)c1,/,/,.,/,/,/,/,/
O=C(CSc1nc2ccccc2s1)Nc1ccc(F)c(Cl)c1,/,/,.,/,/,/,/,/
COc1ccc(S(=O)(=O)Nc2ccc3c(c2)C(=O)N([C@H](C)CO)C[C@@H](C)[C@@H](CN(C)S(=O)(=O)c2ccc(OC)cc2)OCCCC[C@H](C)O3)cc1,.,.,.,.,/,/,/,/
C[C@@H]1CCCCO[C@@H](CN(C)Cc2ccc(Cl)c(Cl)c2)[C@H](C)CN([C@@H](C)CO)C(=O)c2cc(NC(=O)Nc3cccc4ccccc34)ccc2O1,.,126,/,.,110,112,.,.
COc1ccc(NC(=O)CSc2nc3sc4c(c3c(=O)n2-c2ccccc2)CCCC4)c([N+](=O)[O-])c1,/,/,.,/,/,/,/,/
C[C@@H]1CN([C@@H](C)CO)C(=O)c2cc(NS(C)(=O)=O)ccc2O[C@@H](C)CCCCO[C@H]1CN(C)S(=O)(=O)c1cn(C)cn1,.,107.2,.,.,99.5,.,.,.
CNC[C@@H]1Oc2cc(C#Cc3ccncc3)ccc2S(=O)(=O)N([C@@H](C)CO)C[C@@H]1C,.,/,.,.,/,/,/,/
C[C@H]1CN([C@@H](C)CO)S(=O)(=O)c2ccc(C3=CCCCC3)cc2O[C@H]1CN(C)C(=O)C1CCCCC1,.,122.7,/,.,104.5,.,.,107.3
COc1cccc(S(=O)(=O)N2CCCCN3[C@H](C2)[C@@H](c2ccc(C#CCC(C)C)cc2)[C@@H]3CO)c1,.,.,/,.,/,/,/,/
C[C@@H]1CN([C@H](C)CO)C(=O)c2cc(NC(=O)C3CCCCC3)ccc2O[C@@H](C)CCCCO[C@H]1CN(C)C(=O)NC1CCCCC1,.,114,/,.,98,.,.,.
C[C@H](CO)N1C[C@H](C)[C@@H](CN(C)Cc2ccc3c(c2)OCO3)OCCCC[C@H](C)Oc2ccc(NC(=O)Nc3ccc(F)cc3)cc2C1=O,.,103.4,/,.,99.9,.,.,43.0
C[C@H](CO)N1C[C@H](C)[C@H](CN(C)C(=O)Nc2cccc3ccccc23)Oc2ccc(NC(=O)Nc3ccc(C(F)(F)F)cc3)cc2C1=O,.,.,.,.,/,/,/,/
